Reference: ChEMBL document CHEMBL1833790, “N-(2-{3-[3,5-bis(trifluoromethyl)phenyl]ureido}ethyl)-glycyrrhetinamide (6b): a novel anticancer glycyrrhetinic acid derivative that targets the proteasome and displays anti-kinase activity” (J Med Chem, 2011)

Key:
[1] = Chemical stability of the compound in MEM cell culture medium after 7 days by HPLC analysis; assay type: physicochemical; settings: read-out: Stability
How it was run: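 Compound incubated in MEM culture medium at 37 °C for 7 days, then analysed by HPLC on RX-C8 (5 μm) column with MeOH–water 90:10 (0.1% TFA), diode-array detection. Expressed as % of incubated compound recovered.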

[2] = system: A549; test: Growth inhibition in apoptosis-resistant human A549 after 3 days by MTT assay; assay type: functional; settings: A549, 72 h
How it was run: (§1)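 Cells grown in RPMI with 10% heat-inactivated FCS, 4 mM glutamine, gentamicin and penicillin–streptomycin. Drug exposure 3 days, growth read by MTT colorimetric assay. Nine concentrations from 0.01 to 100 μM in semilog steps, six replicates each; IC50 derived per cell line.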

[3] = system: SK-MEL-28; test: Growth inhibition in apoptosis-resistant human SK-MEL-28 after 3 days by MTT assay; assay type: functional; settings: SK-MEL-28, 72 h; how it was run: as §1
[4] = system: T98G; test: Growth inhibition in apoptosis-resistant human T98G after 3 days by MTT assay; assay type: functional; settings: 72 h; how it was run: as §1
[5] = Growth inhibition in apoptosis-resistant human U373 after 3 days by MTT assay; assay type: functional, U-373MG ATCC; settings: U373 MG, 72 h; how it was run: as §1
[6] = system: Hs 683; test: Growth inhibition in apoptosis-sensitive human Hs683 after 3 days by MTT assay; assay type: functional; settings: Hs 683, 72 h; how it was run: as §1
[7] = system: PC-3; test: Growth inhibition in apoptosis-sensitive human PC3 after 3 days by MTT assay; assay type: functional; settings: PC-3, 72 h; how it was run: as §1
[8] = system: MCF7; test: Growth inhibition in apoptosis-sensitive human MCF7 after 3 days by MTT assay; assay type: functional; settings: MCF7, 72 h; how it was run: as §1
[9] = system: B16-F10; test: Growth inhibition in mouse B16F10 after 3 days by MTT assay; assay type: functional; settings: B16-F10, 72 h; how it was run: as §1

Compound | remaining at 168 h [1] [%] | GI50 [2] [µM] | GI50 [3] [µM] | GI50 [7] [µM] | GI50 [8] [µM] | GI50 [9] [µM] | GI50 [4] [µM] | GI50 [5] [µM] | GI50 [6] [µM]
CC(C)(C)OC(=O)NCCNC(=O)[C@@]1(C)CC[C@]2(C)CC[C@]3(C)C(=CC(=O)[C@@H]4[C@@]5(C)CC[C@H](O)C(C)(C)[C@@H]5CC[C@]43C)[C@@H]2C1 | 93 | 43 | 60 | 41 | 37 | 48 | 73 | 57 | 63
CC1(C)[C@@H](O)CC[C@]2(C)[C@H]3C(=O)C=C4[C@@H]5C[C@@](C)(C(=O)NCCNC(=O)Nc6ccccc6)CC[C@]5(C)CC[C@@]4(C)[C@]3(C)CC[C@@H]12 | 96 | 29 | 49 | 32 | 28 | 31 | 30 | 30 | 28
CC1(C)[C@@H](O)CC[C@]2(C)[C@H]3C(=O)C=C4[C@@H]5C[C@@](C)(C(=O)NCCc6ccc(F)cc6)CC[C@]5(C)CC[C@@]4(C)[C@]3(C)CC[C@@H]12 | 95 | 33 | 82 | 33 | 31 | 32 | 46 | 42 | 56
CSCCCNC(=S)NCCNC(=O)[C@@]1(C)CC[C@]2(C)CC[C@]3(C)C(=CC(=O)[C@@H]4[C@@]5(C)CC[C@H](O)C(C)(C)[C@@H]5CC[C@]43C)[C@@H]2C1 | 93 | 38 | 33 | 39 | 30 | 33 | 35 | 35 | 36

Second part, led by results:

remaining at 168 h [1] [%] | GI50 [2] [µM] | GI50 [3] [µM] | GI50 [7] [µM] | GI50 [8] [µM] | GI50 [9] [µM] | Compound | GI50 [4] [µM] | GI50 [5] [µM] | GI50 [6] [µM]
99 | 63 | 42 | 72 | 46 | 31 | COc1cccc(C(=O)NCCNC(=O)[C@@]2(C)CC[C@]3(C)CC[C@]4(C)C(=CC(=O)[C@@H]5[C@@]6(C)CC[C@H](O)C(C)(C)[C@@H]6CC[C@]54C)[C@@H]3C2)c1 | 77 | 75 | 58
99 | 37 | 38 | 47 | 30 | 31 | CSc1ccc(C(=O)NCCNC(=O)[C@@]2(C)CC[C@]3(C)CC[C@]4(C)C(=CC(=O)[C@@H]5[C@@]6(C)CC[C@H](O)C(C)(C)[C@@H]6CC[C@]54C)[C@@H]3C2)cc1 | 54 | 37 | 36
91 | 37 | > 100 | 34 | 36 | 31 | COc1ccc(CCNC(=O)[C@@]2(C)CC[C@]3(C)CC[C@]4(C)C(=CC(=O)[C@@H]5[C@@]6(C)CC[C@H](O)C(C)(C)[C@@H]6CC[C@]54C)[C@@H]3C2)cc1 | 68 | 49 | 61
95 | 47 | 49 | 53 | 28 | 36 | CC1(C)[C@@H](O)CC[C@]2(C)[C@H]3C(=O)C=C4[C@@H]5C[C@@](C)(C(=O)NCCNC(=O)c6ccc(C(F)(F)F)cc6)CC[C@]5(C)CC[C@@]4(C)[C@]3(C)CC[C@@H]12 | 62 | 55 | 38
92 | 68 | 35 | 72 | 27 | 31 | CC1(C)[C@@H](O)CC[C@]2(C)[C@H]3C(=O)C=C4[C@@H]5C[C@@](C)(C(=O)NCCNC(=O)c6ccc(C#N)cc6)CC[C@]5(C)CC[C@@]4(C)[C@]3(C)CC[C@@H]12 | 77 | 76 | 67
